Sampled rows, rich in hits. Any-hit rate of the full collection: about 3.5%.
Env fusion inh – blocks HIV Env-driven cell-cell fusion. HeLa-JRFL Env/CEM21 cell fusion, luciferase. inhibition, % at 12.3 µM. 360,000 tested, 1.1% active;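 active means mean replicate inhibition score of at least 50 and every replicate individually at or above 50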;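 further: 0% = plate neutral controls and 100% = maraviroc near 300 nM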
MITF act – activators of MITF-driven TRPM1 promoter activity in SK-MEL-5 cells; 300,000 tested, 0.75% active; SK-MEL-5 TRPM1-promoter luciferase, 24 h; % of positive control, neutral wells = 0; AID 588334; activation, % at 12.5 µM;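 active means mean activation of at least 80% with every replicate also reaching 80%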;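 further: 0% = neutral control wells and 100% = parthenolide positive control wells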
ERAP1 HTS inh – inhibitors of human ERAP1 aminopeptidase; Q9NZ08; recombinant ERAP1, Leu-AMC fluorescence, 60 min; inhibition, % at 10.7 µM; 340,000 tested, 0.15% active;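 active means mean replicate inhibition of at least 30%, or all replicates individually reaching that 30% level; inactive means mean below 30% and not every replicate reaching it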;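 further: 0% = neutral control wells and 100% = L-leucinethiol positive control wells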
Target sequence (Q9NZ08 whole entry, looked up): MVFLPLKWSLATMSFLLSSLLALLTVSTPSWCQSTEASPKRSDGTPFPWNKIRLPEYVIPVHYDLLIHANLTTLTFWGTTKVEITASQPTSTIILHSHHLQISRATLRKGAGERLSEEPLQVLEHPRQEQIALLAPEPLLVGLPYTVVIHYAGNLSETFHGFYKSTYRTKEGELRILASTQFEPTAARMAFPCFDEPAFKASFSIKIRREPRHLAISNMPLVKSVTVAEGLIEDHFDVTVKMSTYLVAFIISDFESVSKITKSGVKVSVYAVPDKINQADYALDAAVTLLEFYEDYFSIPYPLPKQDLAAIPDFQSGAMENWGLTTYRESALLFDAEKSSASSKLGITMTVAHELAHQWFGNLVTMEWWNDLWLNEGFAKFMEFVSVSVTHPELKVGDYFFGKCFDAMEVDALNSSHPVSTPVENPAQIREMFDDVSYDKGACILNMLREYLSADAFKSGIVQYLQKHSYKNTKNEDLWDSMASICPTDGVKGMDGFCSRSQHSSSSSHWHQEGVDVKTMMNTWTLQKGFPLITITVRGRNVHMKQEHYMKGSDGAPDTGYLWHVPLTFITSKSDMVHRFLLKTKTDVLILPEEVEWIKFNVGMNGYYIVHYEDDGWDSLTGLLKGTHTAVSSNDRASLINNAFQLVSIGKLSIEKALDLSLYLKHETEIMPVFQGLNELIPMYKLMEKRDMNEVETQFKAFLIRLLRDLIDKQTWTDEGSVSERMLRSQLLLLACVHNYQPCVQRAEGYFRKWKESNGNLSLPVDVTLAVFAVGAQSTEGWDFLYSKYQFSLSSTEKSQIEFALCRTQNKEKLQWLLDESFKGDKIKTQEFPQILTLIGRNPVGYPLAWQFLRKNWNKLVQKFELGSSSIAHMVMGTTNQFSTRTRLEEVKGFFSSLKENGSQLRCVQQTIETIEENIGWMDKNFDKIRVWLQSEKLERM
esBAF inh – SWI/SNF esBAF complex inhibition | mouse ES cells, Bmi1-luciferase knock-in reporter, 24 h; 100% = twice the neutral-well signal | reporter increase, % at 12.5 µM | 350,000 tested, 2% active | AID 602393; in the data active means activation above about 40%;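 further: 0% = median of the plate's neutral control wells and 100% = double that signal; a rise in the Bmi1 reporter signal indicates esBAF inhibition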
Wnt bcat act – activates Wnt/beta-catenin signaling in a reporter cell assay; 300,000 tested, 1.2% active; activator, plate reader; AID 743398; activation, % at 9.35 µM; in the data active means activation above about 30%, passing the limit was not always enough;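 further: 0% = neutral control wells and 100% = positive control wells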
Cneo AK release – Cryptococcus neoformans lysis via adenylate kinase release | C. neoformans lysis, adenylate kinase release luminescence, 4 h; normalised: neutral wells 0, clomiphene wells 100 | lysis activity, % at 15 µM | 360,000 tested, 0.2% active;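 active means mean lysis activity across replicates of at least 80%, whatever share of replicates individually reach that level; inactive means mean lysis activity below 80%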
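Material: C. neoformans cells | Amount: Yeast cell density of 5 × 10^6 cells/mL | Medium: Fresh YPD growth medium | Dosing: Single dose | Times: Static 4 h at 37 °C with compound, 1 h detection | Detection: AK luminescence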
Active calls of the source: *; i = inactive; ? = inconclusive; nt = not tested or not shown; [ ] = another dose, or the depositor's remark.

SMILES	Env fusion inh	MITF act	ERAP1 HTS inh	esBAF inh	Wnt bcat act	Cneo AK release
CC1(C)CC(NC(=O)c2ccccn2)CC(C)(C)N1O	23	1	-2	-3	56*	nt
COc1ccc(NC(=O)N(C)C[C@H]2OCCCC[C@H](C)Oc3ccc(NC(=O)c4ccccc4)cc3C(=O)N([C@@H](C)CO)C[C@@H]2C)cc1	-12[16.7 µM]	nt	-3	-1	nt	-11
CCOC(=O)N1CCN(C(=O)CNC(=O)c2nn(-c3ccc(OC)c(Cl)c3)c(=O)c3ccccc23)CC1	-13	51	7	17	4	6
COc1ccc(C(=O)Nc2ccccc2C(=O)NCc2ccco2)cc1OC	-39	nt	6	17	48*	nt
COc1ccc(NC(C)=O)cc1S(=O)(=O)Nc1ccccc1C(=O)NCCc1ccccc1	-38	99*	2	55*	19	2
Cc1[nH]nc(N=CC2=C(O)CC(c3ccco3)CC2=O)c1-c1ccccc1 (stereo unspecified)	-8	2	1	1	10	0
CC(C(=O)c1ccc(-c2ccccc2)cc1)[n+]1ccccc1 (stereo unspecified)	46*	-30	nt	3	-5	-2
CCNC(=O)C[C@@H]1CC[C@H]2[C@@H](COc3ccc(NC(=O)c4cccs4)cc3C(=O)N2C)O1	6[16.7 µM]	nt	0	0	nt	-3
COc1cc(C(C)=O)ccc1OCc1cc(C(=O)N(C)CCC2CCCCO2)no1 (stereo unspecified)	-64	?	-2	51*	?	-2
COc1ccc(Nc2nc3ccc(OC)cc3s2)cc1	-13	91*	0	nt	28	nt
Clc1ccc(/C=N/Nc2ccccn2)cc1	-42	31	-2	43*	56*	5
O=C(CSc1nnc(-c2cccnc2)s1)Nc1ccnc2ccccc12	55*	-19	nt	nt	-10	nt
COc1ccc([C@H]2CC(=O)C=C(c3cccc(C(C)C)c3)C2)cc1OC	63*	-14	0	9	-5	-4
C[C@H]1CN([C@@H](C)CO)C(=O)c2cc(C3=CCCC3)cnc2O[C@@H]1CN(C)C(=O)CN1CCOCC1	-16[16.7 µM]	nt	0	-2	nt	-5
COCC#Cc1ccc([C@@H]2[C@H]3CN(C(=O)C4CC4)CC(=O)N3[C@H]2CO)cc1	nt	nt	4	nt	nt	nt
C[C@H]1CN([C@@H](C)CO)C(=O)Cc2cc(NC(=O)Nc3cccc4ccccc34)ccc2O[C@H]1CN(C)S(=O)(=O)c1cccs1	45[16.7 µM]	nt	nt	-2	nt	101*
C[C@@H]1CCCCO[C@H](CN(C)S(=O)(=O)c2ccc(Cl)cc2)[C@@H](C)CN([C@H](C)CO)C(=O)c2cc(NC(=O)CCCN(C)C)ccc2O1	10[16.7 µM]	nt	-4	1	nt	-3
O=C1/C(=C/c2ccncc2)SC(=S)N1N1CCOCC1	-37	nt	1	nt	3	4
C[C@@H]1CN([C@H](C)CO)C(=O)c2cccc(NC(=O)Nc3ccccc3)c2O[C@H]1CN(C)C(=O)NC1CCCCC1	nt	nt	1	3	nt	1
Cc1cc(C)c(S(=O)(=O)N2CCN=C2c2ccccc2)cc1C	82*	7	nt	-4	3	1
CCOC(=O)c1nc(Nc2ccc(Nc3ccccc3)cc2)c2ccccc2n1	13	14	2	nt	-1	nt
COC(=O)c1cc(-c2ccccc2)sc1N	-264	70	nt	51*	10	-1
Cc1nc(N2CCN(c3ccccc3)CC2)nc2c1C(=O)CC(C)C2 (stereo unspecified)	-5	18	2	-7	-3	-3
O=C(Cc1ccc(F)cc1)Nc1nc(-c2ccc(F)c(F)c2)cs1	-37	nt	1	7	-1	4
CC(C)(C)c1cc(-c2n[nH]c(=S)n2-c2ccccc2F)n[nH]1	-18	nt	-1	7	34*	-4
CCN(C[C@H]1N[C@@](CC)(C(=O)OC)[C@H]2C(=O)N(Cc3ccccc3)C(=O)[C@@H]12)S(=O)(=O)c1ccc(C(C)(C)C)cc1	58*	5	-5	1	-1	2
O=C(CSc1nnc(-c2cccnc2)o1)Nc1ccccc1Br	1	nt	2	19	2	-9
O=C(C[C@@H]1CC[C@H](NC(=O)Nc2ccc(F)cc2)[C@H](CO)O1)NCCN1CCCC1	6[16.7 µM]	nt	-3	-3	nt	0
O=C(COc1ccc(Cl)cc1Cl)N/N=C/c1cccnc1	-3	14	4	8	-2	0
C[C@@H]1CN([C@H](C)CO)C(=O)c2cccc(NC(=O)c3nc4ccccc4s3)c2O[C@@H]1CN(C)Cc1ccncc1	nt	nt	-9	9	nt	-1
